Experimental data from different studies.
Each line is one published result; the experiments were not run side by side.
Cell line: COLO 205
Read-out: cell growth or viability

COc1cccc(Oc2ccccc2NC(=O)CNC(=O)c2cccc3ccccc23)c1 — GI50 (SRB; 48 h): 282 nM
COc1c2ccoc2c(OCC=C(C)C)c2oc(=O)ccc12 — IC50 (MTT; 24 h): > 100000 nM
COc1ccc(C(=O)/C=C/c2ccccc2Br)cc1S(N)(=O)=O — GI50 (SRB; 48 h): 2200 nM
CC(C)C[C@H](NC(=O)[C@H](Cc1ccccc1)NC(=O)c1cnccn1)B(O)O — IC50 (ATP luminescence): 22 nM
CC(C)[C@H](N)c1nc2cc(-c3ccncc3F)sc2c(=O)[nH]1 — IC50 (MTT): 24.8 nM
COc1cc(Nc2nccc(-c3cnn4nc(OC)ccc34)n2)cc(C(F)(F)F)c1 — IC50 (ATP luminescence): 510 nM
Cc1cc(-c2cc3nc([C@@H](N)C(C)C)[nH]c(=O)c3s2)ccn1 — IC50 (MTT): 1410 nM
COc1cc2ccc(=O)oc2cc1OC — IC50 (MTT; 24 h): > 100000 nM
CC(C)[C@H](N)c1nc2cc(-c3ccnc(F)c3)sc2c(=O)[nH]1 — IC50 (MTT): 89.3 nM
COc1ccc(C(=O)/C=C/c2cccc(Cl)c2)cc1S(N)(=O)=O — inhibition (SRB; 10 µM): 165%
